SENP1 FRET inh = blocks the human SENP1 SUMO protease catalytic domain; 360,000 compounds, 0.21% hits; inhibition, % at 10 µM; AID 624204; Q9P0U3; recombinant SENP1 catalytic domain, CyPet-SUMO1-YPet FRET cleavage;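 active = inhibition at least 30% at 10 µM, raw YFP signal under a set limit, fluorescence ratio 0.5 to 1.5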
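Material: hSENP1 catalytic domain, recombinant; medium: Tris pH 8 with BME, BSA, NP40 and catalase; compound: single concentration of 10 µM compound, 0.5% DMSO final; technique: FRET read of cyan and yellow fluorescence; timing: 50 min enzyme reaction, room temperature, light-protected; reagent: SFCypet-SUMO1-SFYpet substrate at 25 nM; control set: no-enzyme low, enzyme-DMSO high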
NadD block = NadD (S. aureus) enzyme inhibition | purified NadD enzyme, colorimetric absorbance read-out | inhibition, % at 20 µM | 360,000 compounds, 0.78% hits; in the data active = inhibition above about 26%
UCH37 DUB inh = human UCH37 deubiquitinating enzyme inhibition; purified proteasome/UCH37, Ub-AMC cleavage fluorescence; Q9Y5K5; inhibition, % (no concentration beside the values); 330,000 compounds, 0.33% hits;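 active = mean inhibition over replicate wells above about 20%, limit read from the data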
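Schedule: 30 min plus 25 min, room temperature / Material: human UCH37 within purified proteasomes / Technique: AMC fluorescence intensity at 355/460 nm / Buffer or medium: pH 7.4 Tris-HCl (50 mM) with ovalbumin, ATP-MgCl2, DTT / Controls: wells without proteasome as full block, compound-free enzyme plus substrate as uninhibited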
NR3A LBD binder = modulators (binders) of human NR3A ligand-binding domain. NR3A LBD differential scanning fluorimetry, Tm shift; 0% = protein alone, 100% = glycine-bound protein. Tm shift relative to glycine control, % at 25 µM. 340,000 compounds, 2.5% hits;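 active = melting temperature shift of at least 10% of the positive control shift, at one fixed dose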
ATG4B inh = ATG4B (human) cysteine protease inhibition. AID 504462. ATG4B cleavage of LC3-PLA2, NBD-HPC fluorescence, 1 h. inhibition, % at 8.33 µM. 340,000 compounds, 0.51% hits; in the data active = inhibition above about 40%
Target sequence (Q9Y4P1 whole entry, looked up): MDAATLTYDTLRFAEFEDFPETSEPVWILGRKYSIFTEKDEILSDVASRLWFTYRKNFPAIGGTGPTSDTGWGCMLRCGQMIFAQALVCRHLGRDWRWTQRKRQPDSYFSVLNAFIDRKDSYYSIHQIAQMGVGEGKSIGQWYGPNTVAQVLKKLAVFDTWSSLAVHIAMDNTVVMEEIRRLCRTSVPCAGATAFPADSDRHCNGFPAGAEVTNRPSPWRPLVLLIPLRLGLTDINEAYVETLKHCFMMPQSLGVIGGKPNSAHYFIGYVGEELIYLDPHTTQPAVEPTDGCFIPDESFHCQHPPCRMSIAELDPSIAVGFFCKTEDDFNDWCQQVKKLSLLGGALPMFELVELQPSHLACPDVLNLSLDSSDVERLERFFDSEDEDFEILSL
NadD conf = confirmation of Staphylococcus aureus NadD inhibitors; purified S. aureus NadD, colorimetric enzyme assay; inhibition, % at 20 µM; shares compounds with NadD block; 2,000 compounds, 13% hits; in the data active = inhibition mostly above about 42%, no sharp cut-off; inactive = mostly below about 42%
SENP1 inh conf = SENP1 (human) inhibition, single concentration confirmation | shares compounds with SENP1 FRET inh | inhibition, % at 10 µM | recombinant SENP1, CyPet-SUMO1-YPet FRET cleavage | 520 compounds, 34% hits | AID 651678; in the data active = inhibition mostly above about 35%, no sharp cut-off; inactive = mostly below about 32%
SENP1 kin conf = confirmation of human SENP1 SUMO protease inhibitors, kinetic | shares compounds with SENP1 FRET inh | recombinant SENP1, CyPet-SUMO1-YPet FRET kinetic cleavage | inhibition, % at 10 µM | 520 compounds, 26% hits; in the data active = inhibition mostly above about 32%, no sharp cut-off; inactive = mostly below about 29%
Large screens that a line does not name were inactive (follow-up assays come after a bar, where shown). Only some compounds are listed: those with a hit (about 3.6% of all), similar ones and a draw of the others.

O=C(COC(=O)/C=C/c1ccccc1[N+](=O)[O-])NCC1CCCO1 (stereo unspecified)	none
CC(CNC(=O)c1ccc(NC2=NC3CS(=O)(=O)CC3S2)cc1)c1ccccc1 (stereo unspecified)	none
COc1ccc(-c2cc(-c3ccccc3)[n+](C)c(-c3ccccc3)c2)cc1	none
O=C(NC(=S)Nc1ccc(S(=O)(=O)Nc2nccs2)cc1)c1ccc(F)c(F)c1	none
CCN1C(=O)C(=Cc2ccc(N3CCOCC3)o2)C(=O)N(CC)C1=S	SENP1 FRET inh 49 | SENP1 inh conf inactive | SENP1 kin conf inactive
COc1ccccc1NP1(=O)OCC(C)([N+](=O)[O-])CO1 (stereo unspecified)	none (no result: UCH37 DUB inh)
CC(C)CNC(=O)C1c2ccccc2Oc2ccccc21	none
Cc1cccc(C)c1-n1nnnc1C(CCc1ccccc1)N1CCC2(CC1)C(=O)NCN2c1ccccc1 (stereo unspecified)	NadD block 41 (no result: UCH37 DUB inh, NR3A LBD binder, ATG4B inh) | NadD conf inactive
O=C1NCN(c2ccccc2)C12CCN(C(c1cccc3ccccc13)c1nnnn1C1CCCCC1)CC2 (stereo unspecified)	NadD block 30 (no result: UCH37 DUB inh, NR3A LBD binder, ATG4B inh) | NadD conf inactive
COc1ccc2c(c1)NP(=S)(c1ccccc1)N2C (stereo unspecified)	none
O=C(NCCCN1CC1)Nc1cccc2ccccc12	NadD block 34 (no result: UCH37 DUB inh) | NadD conf inactive
CN1C(=O)C(=Cc2ccc(N3CCOCC3)o2)C(=O)N(C)C1=S	SENP1 FRET inh 66 | SENP1 inh conf inactive | SENP1 kin conf inactive
COc1ccc(P2(=O)Nc3ccccc3N2)cc1	SENP1 FRET inh 38 (no result: UCH37 DUB inh) | SENP1 inh conf 94 | SENP1 kin conf 60
O=C1NC(=O)C(Sc2ccccc2[N+](=O)[O-])C(=O)N1	SENP1 FRET inh 32 | SENP1 inh conf inactive | SENP1 kin conf inactive
Cc1nn2c(c1-c1ccccc1)NC1=C(C(=O)CCC1)C2c1ccccc1 (stereo unspecified)	none
N#CC1=C(N)Oc2c(c(=O)oc3ccccc23)C1c1cccnc1 (stereo unspecified)	none
Cc1cc(N(CCCl)CCCl)ccc1C=NNC(=O)Cc1cc(=O)oc2cc(O)ccc12	NadD block 73, NR3A LBD binder 11 | NadD conf 59
O=[N+]([O-])c1ccccc1Cl	none
Cc1nn(Cc2ccccc2)c(C)c1C(=O)OCC(=O)Nc1ccccc1SCC#N	SENP1 FRET inh 48 | SENP1 inh conf inactive | SENP1 kin conf inactive
COc1ccc(OCc2cc(C(=O)N(C)Cc3cc(C)no3)no2)c(Cl)c1	none
CN1C(=O)C(=Cc2ccc(Sc3ccccc3)o2)C(=O)N(C)C1=S	none
CC(=O)c1ccc2c(c1)C1C(Cl)C(Sc3ccccc3[N+](=O)[O-])CC1C(c1ccccc1[N+](=O)[O-])N2 (stereo unspecified)	NadD block 68 | NadD conf inactive
O=C(COc1ccccc1C(=O)Nc1ccccc1)NCCc1ccccc1	none
CC1=NN=C(c2ccc(N)cc2)c2cc3c(cc2C1)OCO3	SENP1 FRET inh 43 | SENP1 inh conf inactive | SENP1 kin conf inactive
C[n+]1c(-c2ccccc2)cc(CCCCc2cc(-c3ccccc3)[n+](C)c(-c3ccccc3)c2)cc1-c1ccccc1	NadD block 40 | NadD conf inactive
CCOc1ccc(S(=O)(=O)Nc2ccc(C(=O)NCC(c3ccc(OC)cc3)N3CCOCC3)cc2)cc1 (stereo unspecified)	none
CCOc1cc(C2C(C#N)=C(N)Oc3c2c(=O)oc2ccccc32)ccc1OC(=O)c1cccs1 (stereo unspecified)	NadD block 31, NR3A LBD binder 20 | NadD conf inactive
